Active and inactive are the calls of the source. The rule behind the calls is not given here.
Key:
Helicoverpa zea [1] = experiment: Antiinsectan activity in Helicoverpa zea at 100 ppm; format: functional, organism-based
Method in brief: (§1)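 Test material was mixed into the H. zea diet at the stated ppm level (100 or 1500 ppm). Activity was scored as the reduction in weight gain relative to controls.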

Bacillus subtilis = experiment: Antibacterial activity against Bacillus subtilis ATCC 6051 at 100 ug/disk by standard disk diffusion assay; format: functional
Method in brief: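 Standard paper-disk diffusion test with 100 μg loaded per disk against B. subtilis ATCC 6051. Read-out is the diameter of the inhibition zone in mm.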

Helicoverpa zea [2] = experiment: Antiinsectan activity in Helicoverpa zea assessed as reduction in weight gain at 1500 ppm relative to control; format: functional; parameters: scale not given: the % may be the effect or the level left; method in brief: as §1

Compound	Activity (Helicoverpa zea [1])	Activity (Bacillus subtilis)	zone of inhibition at 100 µg/disc (Bacillus subtilis; read-out: IZ)	Activity (Helicoverpa zea [2])
COC(=O)CNC(=O)c1ccc([C@H](O)c2ccccc2)cn1	inactive	–	–	–
O=C(O)CCCCCC/C=C/CO	inactive	inactive	–	–
O=C(O)CNC(=O)c1ccc([C@H](O)c2ccccc2)cn1	inactive	inactive	–	–
COC(=O)c1ccc([C@H](O)c2ccccc2)cn1	inactive	–	–	–
COC(=O)CNC(=O)c1ccc(C(=O)c2ccccc2)cn1	inactive	–	–	–
O=C(O)c1ccc([C@H](O)c2ccccc2)cn1 [VERTILECANIN A]	inactive	–	8 mm	49%
O=C(O)/C=C/CCCCCCC(=O)O	inactive	–	–	–

Reference: ChEMBL document CHEMBL1155706, “Vertilecanins: new phenopicolinic acid analogues from Verticillium lecanii” (2001)
